Data reported in ChEMBL document CHEMBL1158565, “Antagonism of 4-substituted 1,4-dihydropyridine-3,5-dicarboxylates toward voltage-dependent L-type Ca2+ channels Ca V 1.3 and Ca V 1.2” (Bioorg Med Chem, 2010).

Columns and labels:
[1] = target: Voltage-dependent L-type calcium channel subunit alpha-1D (Rattus norvegicus) (UniProt P27732); assay: Antagonist activity at rat Cav1.3 expressed in HEK293 cells assessed as inhibition of voltage pulse-induced calcium current at 100 nM by whole-cell patch-clamp recording
[2] = target: T1, Voltage-dependent L-type calcium channel subunit alpha-1C (Oryctolagus cuniculus, UniProt P15381); assay: Antagonist activity at rabbit Cav1.2 expressed in tsA201 cells assessed as inhibition of voltage pulse-induced calcium current at 100 nM by whole-cell patch-clamp recording
[3] = Selectivity ratio of antagonist activity at rat Cav1.3 to antagonist activity at rabbit Cav1.2 at 100 nM; type: functional
Procedure, shortened: (§1)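 Percent inhibition of Cav1.3 current was divided by that of Cav1.2 at the same concentration. Currents were from whole-cell patch clamp in transiently transfected tsA201 cells: Ba2+ bath, pH 7.4, steps from -60 mV, about 22 °C.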

[4] = target: T1, Voltage-dependent L-type calcium channel subunit alpha-1C; assay: Antagonist activity at rabbit Cav1.2 expressed in tsA201 cells assessed as inhibition of voltage pulse-induced calcium current at 1000 nM by whole-cell patch-clamp recording
[5] = Selectivity ratio of IC50 for Cav1.2 to IC50 for Cav1.3
[6] = Selectivity ratio of antagonist activity at rat Cav1.3 to antagonist activity at rabbit Cav1.2 at 500 nM; type: functional
Procedure, shortened: as §1

[7] = target: T1, Voltage-dependent L-type calcium channel subunit alpha-1C; assay: Antagonist activity at rabbit Cav1.2 expressed in tsA201 cells assessed as inhibition of voltage pulse-induced calcium current at 500 nM by whole-cell patch-clamp recording
[8] = target: Voltage-dependent L-type calcium channel subunit alpha-1D (Rattus norvegicus) (UniProt P27732); assay: Antagonist activity at rat Cav1.3 expressed in tsA201 cells assessed as inhibition of voltage pulse-induced calcium current at 500 nM by whole-cell patch-clamp recording
[9] = target: T1, Voltage-dependent L-type calcium channel subunit alpha-1C; assay: Antagonist activity at rabbit Cav1.2 expressed in tsA201 cells assessed as inhibition of voltage pulse-induced calcium current at 10 nM by whole-cell patch-clamp recording
[10] = target: Voltage-dependent L-type calcium channel subunit alpha-1D (Rattus norvegicus) (UniProt P27732); assay: Antagonist activity at rat Cav1.3 expressed in HEK293 cells assessed as inhibition of voltage pulse-induced calcium current at 10 nM by whole-cell patch-clamp recording
[11] = Selectivity ratio of antagonist activity at rat Cav1.3 to antagonist activity at rabbit Cav1.2 at 10 nM; type: functional
Procedure, shortened: as §1

[12] = target: T1, Voltage-dependent L-type calcium channel subunit alpha-1C; assay: Antagonist activity at rabbit Cav1.2 expressed in tsA201 cells assessed as inhibition of voltage pulse-induced calcium current at 200 nM by whole-cell patch-clamp recording
[13] = target: Voltage-dependent L-type calcium channel subunit alpha-1D (Rattus norvegicus) (UniProt P27732); assay: Antagonist activity at rat Cav1.3 expressed in HEK293 cells assessed as inhibition of voltage pulse-induced calcium current at 200 nM by whole-cell patch-clamp recording
[14] = Selectivity ratio of antagonist activity at rat Cav1.3 to antagonist activity at rabbit Cav1.2 at 200 nM; type: functional
Procedure, shortened: as §1

[15] = target: T1, Voltage-dependent L-type calcium channel subunit alpha-1C; assay: Antagonist activity at rabbit Cav1.2 expressed in HEK293 cells assessed as inhibition of voltage pulse-induced calcium current at 1000 nM by FLIPR calcium 4 assay; type: functional, cell-based
[16] = target: Voltage-dependent L-type calcium channel subunit alpha-1D (Rattus norvegicus) (UniProt P27732); assay: Antagonist activity at rat Cav1.3 expressed in HEK293 cells assessed as inhibition of voltage pulse-induced calcium current at 10 nM by FLIPR calcium 4 assay; type: functional, cell-based; conditions: in the assay text read “by whole-cell patch-clamp recording” for “by FLIPR calcium 4 assay”
Procedure, shortened: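 Whole-cell patch clamp on tsA201 cells transiently cotransfected with rabbit Cav1.2 α1C or rat Cav1.3 α1D, Cavβ3 and Cavα2δ-1 (1:1:1) plus GFP. GFP cells were recorded after replating at 48 h. Bath (mM): 110 NaCl, 1 MgCl2, 10 BaCl2, 10 HEPES, 10 glucose, 20 CsCl, pH 7.4. Compound was diluted from DMSO stock and perfused. Pulses ran from -60 mV to +10 or 0 mV with tetrodotoxin at about 22 °C. Read-out was percent current inhibition.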

Sequence of Voltage-dependent L-type calcium channel subunit alpha-1D (Rattus norvegicus) (P27732 whole entry, the tested form may be a part): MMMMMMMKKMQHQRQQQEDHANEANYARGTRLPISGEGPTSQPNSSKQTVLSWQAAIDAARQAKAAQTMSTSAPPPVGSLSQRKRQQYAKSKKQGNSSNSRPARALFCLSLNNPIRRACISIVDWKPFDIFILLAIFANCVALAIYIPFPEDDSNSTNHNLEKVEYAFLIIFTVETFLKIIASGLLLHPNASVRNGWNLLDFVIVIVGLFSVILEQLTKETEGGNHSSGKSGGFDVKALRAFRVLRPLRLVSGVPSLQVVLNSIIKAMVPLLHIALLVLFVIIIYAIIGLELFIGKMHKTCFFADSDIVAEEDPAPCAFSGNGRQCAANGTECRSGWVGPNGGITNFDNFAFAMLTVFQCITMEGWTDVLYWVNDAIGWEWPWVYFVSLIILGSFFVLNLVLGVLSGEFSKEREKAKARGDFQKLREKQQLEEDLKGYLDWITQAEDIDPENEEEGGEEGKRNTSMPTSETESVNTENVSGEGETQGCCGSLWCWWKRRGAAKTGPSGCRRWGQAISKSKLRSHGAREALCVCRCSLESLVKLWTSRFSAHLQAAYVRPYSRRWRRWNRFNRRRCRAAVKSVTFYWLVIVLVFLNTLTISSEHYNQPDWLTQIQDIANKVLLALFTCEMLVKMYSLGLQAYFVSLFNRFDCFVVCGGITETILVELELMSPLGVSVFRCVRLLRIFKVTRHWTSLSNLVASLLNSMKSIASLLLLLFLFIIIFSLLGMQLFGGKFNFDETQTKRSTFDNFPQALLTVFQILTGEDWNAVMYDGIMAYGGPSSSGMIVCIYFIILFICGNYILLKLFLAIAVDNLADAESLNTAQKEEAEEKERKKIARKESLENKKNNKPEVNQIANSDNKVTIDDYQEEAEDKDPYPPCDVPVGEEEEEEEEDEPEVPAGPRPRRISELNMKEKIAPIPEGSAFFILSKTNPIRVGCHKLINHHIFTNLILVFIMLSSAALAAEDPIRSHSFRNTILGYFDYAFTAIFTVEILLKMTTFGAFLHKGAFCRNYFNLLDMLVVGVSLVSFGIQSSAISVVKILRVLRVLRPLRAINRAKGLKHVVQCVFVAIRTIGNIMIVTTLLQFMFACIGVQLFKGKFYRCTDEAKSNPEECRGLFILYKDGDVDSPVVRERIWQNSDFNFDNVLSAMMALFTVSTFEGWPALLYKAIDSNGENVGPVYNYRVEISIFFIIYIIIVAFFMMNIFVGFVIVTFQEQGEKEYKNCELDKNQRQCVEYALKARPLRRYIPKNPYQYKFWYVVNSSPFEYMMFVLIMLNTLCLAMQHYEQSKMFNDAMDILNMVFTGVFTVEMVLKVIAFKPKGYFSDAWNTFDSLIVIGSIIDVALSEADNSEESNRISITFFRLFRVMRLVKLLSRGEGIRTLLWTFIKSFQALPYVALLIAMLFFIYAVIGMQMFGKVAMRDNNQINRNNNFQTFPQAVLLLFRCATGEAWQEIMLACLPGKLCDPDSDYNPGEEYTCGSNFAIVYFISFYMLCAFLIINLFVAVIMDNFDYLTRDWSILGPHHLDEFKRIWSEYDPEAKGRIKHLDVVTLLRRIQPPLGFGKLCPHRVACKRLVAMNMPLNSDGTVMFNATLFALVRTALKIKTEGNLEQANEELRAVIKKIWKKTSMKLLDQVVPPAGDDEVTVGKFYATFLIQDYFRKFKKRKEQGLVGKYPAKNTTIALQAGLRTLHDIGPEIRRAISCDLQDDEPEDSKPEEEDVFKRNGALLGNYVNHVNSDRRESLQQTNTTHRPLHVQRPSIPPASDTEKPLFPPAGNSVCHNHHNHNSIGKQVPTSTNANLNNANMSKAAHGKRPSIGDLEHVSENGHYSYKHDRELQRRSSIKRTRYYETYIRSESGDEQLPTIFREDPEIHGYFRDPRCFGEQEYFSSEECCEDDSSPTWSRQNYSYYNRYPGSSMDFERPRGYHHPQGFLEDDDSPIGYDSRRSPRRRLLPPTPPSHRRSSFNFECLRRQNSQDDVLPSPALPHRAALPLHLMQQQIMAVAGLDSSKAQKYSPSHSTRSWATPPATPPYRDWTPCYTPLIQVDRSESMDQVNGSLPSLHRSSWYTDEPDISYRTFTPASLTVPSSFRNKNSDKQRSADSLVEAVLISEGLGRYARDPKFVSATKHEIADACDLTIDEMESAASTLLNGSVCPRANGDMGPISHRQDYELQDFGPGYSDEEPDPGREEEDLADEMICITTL
T1 sequence (P15381 whole entry): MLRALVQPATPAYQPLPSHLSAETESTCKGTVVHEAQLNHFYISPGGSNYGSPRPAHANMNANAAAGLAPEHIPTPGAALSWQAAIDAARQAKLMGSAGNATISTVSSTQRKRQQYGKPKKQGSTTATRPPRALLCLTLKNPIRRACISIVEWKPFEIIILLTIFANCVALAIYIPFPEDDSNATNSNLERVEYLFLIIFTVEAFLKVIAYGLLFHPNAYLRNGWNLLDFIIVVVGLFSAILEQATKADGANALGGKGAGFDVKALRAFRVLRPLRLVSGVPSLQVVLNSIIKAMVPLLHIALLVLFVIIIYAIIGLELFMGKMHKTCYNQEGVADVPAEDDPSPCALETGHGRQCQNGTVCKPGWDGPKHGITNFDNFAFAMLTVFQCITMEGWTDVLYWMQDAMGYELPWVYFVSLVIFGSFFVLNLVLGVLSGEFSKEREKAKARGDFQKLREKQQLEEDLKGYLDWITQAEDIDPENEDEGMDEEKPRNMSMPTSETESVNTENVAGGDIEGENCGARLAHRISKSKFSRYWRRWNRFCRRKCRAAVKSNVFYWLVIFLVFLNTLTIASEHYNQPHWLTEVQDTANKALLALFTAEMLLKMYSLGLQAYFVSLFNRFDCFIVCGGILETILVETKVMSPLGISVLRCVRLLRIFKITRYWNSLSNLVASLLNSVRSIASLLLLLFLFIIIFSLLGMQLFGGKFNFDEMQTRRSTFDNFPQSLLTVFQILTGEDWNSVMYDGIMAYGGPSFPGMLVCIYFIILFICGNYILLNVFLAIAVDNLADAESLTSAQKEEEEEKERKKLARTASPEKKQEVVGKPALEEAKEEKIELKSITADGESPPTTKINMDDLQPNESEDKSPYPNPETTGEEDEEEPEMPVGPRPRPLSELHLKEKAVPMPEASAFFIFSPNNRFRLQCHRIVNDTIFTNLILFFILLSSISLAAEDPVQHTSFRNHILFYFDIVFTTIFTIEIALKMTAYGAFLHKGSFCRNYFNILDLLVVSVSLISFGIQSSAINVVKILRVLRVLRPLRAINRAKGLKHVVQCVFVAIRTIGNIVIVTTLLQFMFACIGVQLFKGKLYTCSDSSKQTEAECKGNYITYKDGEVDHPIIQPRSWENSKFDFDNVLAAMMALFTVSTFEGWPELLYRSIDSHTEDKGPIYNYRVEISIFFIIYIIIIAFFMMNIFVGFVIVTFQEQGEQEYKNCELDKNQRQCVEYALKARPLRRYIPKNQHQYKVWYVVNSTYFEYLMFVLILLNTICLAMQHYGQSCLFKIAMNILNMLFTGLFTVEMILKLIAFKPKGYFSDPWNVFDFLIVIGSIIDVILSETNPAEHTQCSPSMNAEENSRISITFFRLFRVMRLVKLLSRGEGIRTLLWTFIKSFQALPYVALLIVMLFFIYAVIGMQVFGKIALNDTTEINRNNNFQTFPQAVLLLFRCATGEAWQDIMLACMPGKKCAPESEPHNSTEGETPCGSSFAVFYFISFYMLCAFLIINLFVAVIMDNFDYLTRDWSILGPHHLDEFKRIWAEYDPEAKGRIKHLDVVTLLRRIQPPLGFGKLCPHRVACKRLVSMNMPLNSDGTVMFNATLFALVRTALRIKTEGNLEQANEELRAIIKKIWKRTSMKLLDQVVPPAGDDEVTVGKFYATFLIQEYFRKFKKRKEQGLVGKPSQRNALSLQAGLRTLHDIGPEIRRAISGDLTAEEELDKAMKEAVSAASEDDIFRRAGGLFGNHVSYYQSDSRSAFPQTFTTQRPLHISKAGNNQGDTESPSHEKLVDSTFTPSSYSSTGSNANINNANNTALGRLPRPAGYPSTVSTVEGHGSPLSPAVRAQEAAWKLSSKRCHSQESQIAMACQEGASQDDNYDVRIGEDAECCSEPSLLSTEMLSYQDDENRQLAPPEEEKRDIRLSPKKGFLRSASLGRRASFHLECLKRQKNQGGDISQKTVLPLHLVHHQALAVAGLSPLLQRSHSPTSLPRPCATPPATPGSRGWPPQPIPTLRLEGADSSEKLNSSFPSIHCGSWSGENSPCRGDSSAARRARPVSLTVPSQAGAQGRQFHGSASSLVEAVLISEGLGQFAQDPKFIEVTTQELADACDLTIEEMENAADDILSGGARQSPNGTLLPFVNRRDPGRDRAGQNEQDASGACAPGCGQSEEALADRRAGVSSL

Structure (SMILES) | inhibition [1] | inhibition at 0.1 µM [2] | Selectivity ratio [3] | inhibition at 1 µM [4] | also measured
COC(=O)C1=C(C)NC(C)=C(C(=O)OC)C1c1ccccc1[N+](=O)[O-] [NIFEDIPINE] | 46% | 69% | 0.67 |  | 
CCOC(=O)C1=C(CC)NC(C)=C(C(=O)OC)C1c1cccc([N+](=O)[O-])c1 (stereo unspecified) | 55% | 76% | 0.72 |  | 
CCOC(=O)C1=C(C)NC(C)=C(C(=O)OCC)C1c1cc2cccc(C)c2nc1Cl |  |  |  | 12% | 
CCOC(=O)C1=C(C)NC(C)=C(C(=O)OC)C1c1ccc([N+](=O)[O-])cc1 (stereo unspecified) |  |  |  | 48% | 
CC1=C(C(=O)OC(C)(C)C)C(c2cccc([N+](=O)[O-])c2)C(C(=O)OC(C)(C)C)=C(C)N1 | 22% | 32% | 0.69 |  | 
COCCOC(=O)C1=C(C)NC(C)=C(C(=O)OC(C)C)C1c1cccc([N+](=O)[O-])c1 (stereo unspecified) |  |  |  |  | Ratio IC50 [5]: 20
CCOC(=O)C1=C(C)NC(C)=C(C(=O)OCC)C1c1cc2cc(Br)ccc2[nH]1 |  |  |  |  | Selectivity ratio [6]: 1.03; inhibition at 0.5 µM [7]: 42%; inhibition [8]: 43%
CCOC(=O)C1=C(C)NC(C)=C(C(=O)OC)C1c1cccc([N+](=O)[O-])c1 (stereo unspecified) [NITRENDIPINE] | 34% | 62% | 0.55 |  | 
CCOC(=O)C1=C(CC)NC(C)=C(C(=O)OC)C1c1ccc([N+](=O)[O-])cc1 (stereo unspecified) |  |  |  | 28% | 
CCOC(=O)C1=C(C)NC(C)=C(C(=O)OCC)C1c1cccc([N+](=O)[O-])c1 |  |  |  |  | inhibition at 0.01 µM [9]: 32%; inhibition [10]: 43%; Selectivity ratio [11]: 1.34
CCOC(=O)C1=C(C)NC(C)=C(C(=O)OCC)C1c1cccc(C(F)(F)F)c1 |  |  |  |  | inhibition at 0.2 µM [12]: 85%; inhibition [13]: 84%; Selectivity ratio [14]: 0.99
CCOC(=O)C1=C(C)NC(C)=C(C(=O)OCC)C1c1cccc(F)c1 | 48% | 64% | 0.75 |  | 
CCOC(=O)C1=C(C)N=C(C)/C(=C(/O)OCC)C1/C=C/c1ccccc1 (stereo unspecified) |  |  |  | 30% | 
CCOC(=O)C1=C(C)N=C(C)/C(=C(/O)OCC)C1c1cccnc1 (stereo unspecified) |  |  |  |  | inhibition at 0.2 µM [12]: 25%; inhibition [13]: 14%; Selectivity ratio [14]: 0.56
CCOC(=O)C1=C(C)NC(C)=C(C(=O)OCC)C1c1cccc(Cl)c1 | 59% | 58% | 1.02 |  | 
CCOC(=O)C1=C(C)N=C(C)/C(=C(/O)OCC)C1c1ccco1 (stereo unspecified) |  |  |  |  | inhibition at 0.2 µM [12]: 72%; inhibition [13]: 48%; Selectivity ratio [14]: 0.67
CCOC(=O)C1=C(C)NC(C)=C(C(=O)OCC)C1c1ccc(OCc2ccc(Br)cc2)cc1 |  |  |  | 38% | 
CCOC(=O)C1=C(CC)NC(CC)=C(C(=O)OCC)C1c1ccc([N+](=O)[O-])cc1 |  |  |  |  | inhibition at 1 µM [15]: 58%
CCOC(=O)C1=C(C)NC(C)=C(C(=O)OCC)C1c1ccc(-c2cccs2)s1 |  |  |  | 35% | 
CCOC(=O)C1=C(CC)NC(CC)=C(C(=O)OCC)C1c1cccc([N+](=O)[O-])c1 | 37% | 52% | 0.71 |  | 
CCCC1=C(C(=O)OCC)C(c2cccc([N+](=O)[O-])c2)C(C(=O)OCC)=C(CCC)N1 | 27% | 25% | 1.07 |  | 
CCOC(=O)C1=C(C)NC(C)=C(C(=O)OCC)C1c1cccc(Br)c1 | 80% | 82% | 0.98 |  | 
CCOC(=O)C1=C(C)NC(C)=C(C(=O)OCC)C1c1ccc([N+](=O)[O-])cc1 |  |  |  | 48% | 
CCOC(=O)C1=C(C)NC(C)=C(C(=O)OC)C1c1ccccc1[N+](=O)[O-] (stereo unspecified) |  |  |  |  | inhibition [16]: 26%; inhibition at 0.01 µM [9]: 41%; Selectivity ratio [11]: 0.63
CCOC(=O)C1=C(C)N(C)C(C)=C(C(=O)OCC)C1c1cccc([N+](=O)[O-])c1 |  |  |  | 35% | 
CC1=C(C(=O)OC(C)(C)C)C(c2ccc([N+](=O)[O-])cc2)C(C(=O)OC(C)(C)C)=C(C)N1 |  |  |  | 36% | 
CCOC(=O)C1=C(C)NC(C)=C(C(=O)OCC)C1c1ccc([N+](=O)[O-])o1 |  |  |  |  | inhibition at 0.2 µM [12]: 43%; inhibition [13]: 41%; Selectivity ratio [14]: 0.95
CCOC(=O)C1=C(C)NC(C)=C(C(=O)OCC)C1C(C)c1ccccc1 (stereo unspecified) |  |  |  | 28% | 
CCOC(=O)C1=C(C)N=C(C)/C(=C(/O)OCC)C1c1cccc(OC)c1 (stereo unspecified) |  |  |  |  | inhibition at 0.2 µM [12]: 69%; inhibition [13]: 44%; Selectivity ratio [14]: 0.64
CCOC(=O)C1=C(C)NC(C)=C(C(=O)OCC)C1c1ccccc1 | 41% | 48% | 0.85 |  | 
